Measured values as given in ChEMBL document CHEMBL4840303, “Design, synthesis, biological evaluation and pharmacophore model analysis of novel tetrahydropyrrolo[3,4-c]pyrazol derivatives as potential TRKs inhibitors” (Eur J Med Chem, 2021).

Assays:
[1] = molecular target: Tyrosine-protein kinase BTK (Homo sapiens) (UniProt Q06187); experiment: Inhibition of recombinant His-tagged full length human BTK expressed in baculovirus expression system at 1 uM measured by select screen assay relative to control
In short: (§1)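 Single-concentration profiling at 1.0 µM in a 28-kinase SelectScreen panel; percent inhibition reported.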

[2] = molecular target: Tyrosine-protein kinase JAK2 (Homo sapiens) (UniProt O60674); experiment: Inhibition of recombinant GST-tagged human JAK2 expressed in baculovirus expression system at 1 uM measured by select screen assay relative to control; in short: as §1
[3] = molecular target: High affinity nerve growth factor receptor (Homo sapiens, UniProt P04629); experiment: Inhibition of N-terminal GST-tagged human TRKA (436 to 790 residues) expressed in baculovirus infected Sf21 cells using TK as substrate in presence of ATP measured after 30 mins by HTRF assay
[4] = system: KM12; experiment: Induction of apoptosis in human KM12 cells assessed as viable cells at 250 nM measured after 48 hrs by AnnexinV-FITC/PI staining based flowcytometry assay relative to control; type: functional; conditions: read-out: Activity
In short: (§2)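 10^5 cells in Annexin V binding buffer stained with FITC-Annexin V and PI for 10 min at room temperature in the dark, diluted with PBS and analysed by flow cytometry (FITC 494/518 nm, PI 535/617 nm).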

[5] = system: KM12; experiment: Induction of apoptosis in human KM12 cells assessed as viable cells at 500 nM measured after 48 hrs by AnnexinV-FITC/PI staining based flowcytometry assay relative to control; type: functional; conditions: read-out: Activity; in short: as §2
[6] = system: KM12; experiment: Induction of apoptosis in human KM12 cells assessed as early apoptotic cells at 500 nM measured after 48 hrs by AnnexinV-FITC/PI staining based flowcytometry assay relative to control; type: functional
In short: (§3)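 They were detached with trypsin, washed twice in PBS, and 10^5 cells were suspended in Annexin V binding buffer. Cells were stained with FITC-Annexin V and PI for 10 min at room temperature in the dark, diluted with PBS and analysed by flow cytometry.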

[7] = system: KM12; experiment: Induction of apoptosis in human KM12 cells assessed as early apoptotic cells at 1000 nM measured after 48 hrs by AnnexinV-FITC/PI staining based flowcytometry assay relative to control; type: functional; in short: as §3
[8] = system: KM12; experiment: Cell cycle arrest in human KM12 cells assessed as accumulation of cells at less G1 phase at 125 nM measured after 48 hrs by AnnexinV-FITC/PI staining based flowcytometry method relative to control; type: functional
[9] = molecular target: ALK tyrosine kinase receptor (Homo sapiens) (UniProt Q9UM73); experiment: Inhibition of recombinant GST-tagged human ALK expressed in baculovirus expression system at 1 uM measured by select screen assay relative to control; in short: as §1
[10] = molecular target: Receptor-type tyrosine-protein kinase FLT3 (Homo sapiens) (UniProt P36888); experiment: Inhibition of recombinant His-tagged human FLT3 expressed in baculovirus expression system at 1 uM measured by select screen assay relative to control; in short: as §1
[11] = molecular target: Maternal embryonic leucine zipper kinase (Homo sapiens) (UniProt Q14680); experiment: Inhibition of recombinant GST-tagged human MELK expressed in baculovirus expression system at 1 uM measured by select screen assay relative to control; in short: as §1
[12] = molecular target: Proto-oncogene tyrosine-protein kinase ROS (Homo sapiens) (UniProt P08922); experiment: Inhibition of recombinant GST-tagged human ROS1 expressed in baculovirus expression system at 1 uM measured by select screen assay relative to control; in short: as §1
[13] = molecular target: Serine/threonine-protein kinase B-raf (Homo sapiens) (UniProt P15056); experiment: Inhibition of recombinant GST-tagged human full length BRAF expressed in baculovirus expression system at 1 uM measured by select screen assay relative to control; in short: as §1
[14] = molecular target: Serine/threonine-protein kinase PAK 1 (Homo sapiens) (UniProt Q13153); experiment: Inhibition of recombinant GST-tagged human full length PAK1 expressed in baculovirus expression system at 1 uM measured by select screen assay relative to control; in short: as §1
[15] = molecular target: Cyclin-dependent kinase 2 (Homo sapiens) (UniProt P24941); experiment: Inhibition of recombinant His-tagged human full length CDK2 expressed in baculovirus expression system at 1 uM measured by select screen assay relative to control; in short: as §1
[16] = molecular target: Serine/threonine-protein kinase pim-1 (Homo sapiens) (UniProt P11309); experiment: Inhibition of recombinant His-tagged full length human PIM1 expressed in baculovirus expression system at 1 uM measured by select screen assay relative to control; in short: as §1
[17] = Stability in human plasma assessed as compound remaining incubated for 10 mins by LC-MS/MS analysis; type: ADME, cell-free; conditions: read-out: Stability
In short: (§4)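 Pooled frozen human plasma thawed at 37 °C, centrifuged to remove clots, pH adjusted to 7.4 if required. Spiked to 2 µM final (from 100 µM dosing solution), in duplicate, incubated at 37 °C in a water bath. Sampled at 0, 10, 30, 60 and 120 min, quenched with acetonitrile stop solution containing internal standards, centrifuged, and supernatant analysed by LC-MS/MS for percent remaining.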

[18] = Stability in human plasma assessed as compound remaining incubated for 120 mins by LC-MS/MS analysis; type: ADME, cell-free; conditions: read-out: Stability; in short: as §4
[19] = molecular target: CYP1A2 (Homo sapiens, UniProt P05177); experiment: Inhibition of CYP1A2 in human liver microsomes at 10 uM preincubated for 10 mins followed by addition of NADPH and measured after 15 mins by LC-MS/MS analysis; type: ADME; conditions: time 25 min
In short: (§5)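 Pooled human liver microsomes (0.253 mg/mL) with test compound at 10 µM and probe substrates: phenacetin (CYP1A2), diclofenac (CYP2C9), S-mephenytoin (CYP2C19), dextromethorphan (CYP2D6), midazolam (CYP3A4). 10 min preincubation at 37 °C, NADPH-regenerating system added, 15 min at 37 °C. Stopped with cold acetonitrile containing tolbutamide/labetalol internal standards, centrifuged, supernatant read by LC-MS/MS; % inhibition.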

[20] = molecular target: CYP2C19 (Homo sapiens, UniProt P33261); experiment: Inhibition of CYP2C19 in human liver microsomes at 10 uM preincubated for 10 mins followed by addition of NADPH and measured after 15 mins by LC-MS/MS analysis; type: ADME; conditions: time 25 min; in short: as §5
[21] = molecular target: CYP3A4 (Homo sapiens, UniProt P08684); experiment: Inhibition of CYP3A4 in human liver microsomes at 10 uM preincubated for 10 mins followed by addition of NADPH and measured after 15 mins by LC-MS/MS analysis; type: ADME; in short: as §5
[22] = Cmax in Sprague dawley rat at 3 mg/kg, po; type: ADME, organism-based; design: route oral, dose 3 mg/kg; conditions: in vivo
In short: (§6)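 Blood was collected into heparin tubes at specified time points and centrifuged at once (4 °C, 4000 rpm, 20 min). Plasma levels were quantified by LC-MS/MS. Parameters came from noncompartmental analysis.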

[23] = AUC (0 to infinity) in Sprague dawley rat at 1 mg/kg, iv; type: ADME, organism-based; design: time infinity, route intravenous, dose 1 mg/kg; conditions: in vivo; in short: as §6
[24] = Oral bioavailability in Sprague dawley rat at 3 mg/kg; type: ADME, organism-based; conditions: in vivo
In short: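 Male-unspecified SD rats, n = 3 per group, single i.v. dose 1 mg/kg or oral 3 mg/kg. Blood drawn into heparin tubes at set times, centrifuged at 4 °C, plasma quantified by LC-MS/MS; noncompartmental parameters fitted.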

[25] = system: KM12; experiment: cells; conditions: Homo sapiens, KM12, 72 h
[26] = system: A549; experiment: cells; conditions: Homo sapiens, A549, 72 h

Serine/threonine-protein kinase pim-1 (Homo sapiens), sequence (P11309 whole entry, looked up): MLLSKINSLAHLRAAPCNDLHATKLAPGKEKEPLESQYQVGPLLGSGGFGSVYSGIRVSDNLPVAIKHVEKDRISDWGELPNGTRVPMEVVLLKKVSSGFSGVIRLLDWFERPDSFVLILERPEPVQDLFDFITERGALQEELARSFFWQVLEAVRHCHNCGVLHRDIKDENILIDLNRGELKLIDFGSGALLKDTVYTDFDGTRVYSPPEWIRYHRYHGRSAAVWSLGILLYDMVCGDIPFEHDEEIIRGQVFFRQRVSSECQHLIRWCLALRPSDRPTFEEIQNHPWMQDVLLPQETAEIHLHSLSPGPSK
CYP2C19, sequence (P33261 whole entry): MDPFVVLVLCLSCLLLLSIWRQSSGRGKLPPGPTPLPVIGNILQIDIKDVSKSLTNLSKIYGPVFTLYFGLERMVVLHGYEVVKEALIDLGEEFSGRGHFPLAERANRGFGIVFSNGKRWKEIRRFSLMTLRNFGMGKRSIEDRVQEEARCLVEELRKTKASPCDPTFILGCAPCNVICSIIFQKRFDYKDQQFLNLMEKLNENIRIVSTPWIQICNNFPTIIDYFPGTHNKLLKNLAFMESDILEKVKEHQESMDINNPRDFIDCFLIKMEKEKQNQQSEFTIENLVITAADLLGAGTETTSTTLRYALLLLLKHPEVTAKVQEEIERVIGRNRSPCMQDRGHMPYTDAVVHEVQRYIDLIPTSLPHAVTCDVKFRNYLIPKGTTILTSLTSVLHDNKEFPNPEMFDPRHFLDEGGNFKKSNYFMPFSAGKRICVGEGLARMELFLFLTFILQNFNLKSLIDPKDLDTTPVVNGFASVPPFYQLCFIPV
ALK tyrosine kinase receptor (Homo sapiens), sequence (Q9UM73 19-1620 limits assumed): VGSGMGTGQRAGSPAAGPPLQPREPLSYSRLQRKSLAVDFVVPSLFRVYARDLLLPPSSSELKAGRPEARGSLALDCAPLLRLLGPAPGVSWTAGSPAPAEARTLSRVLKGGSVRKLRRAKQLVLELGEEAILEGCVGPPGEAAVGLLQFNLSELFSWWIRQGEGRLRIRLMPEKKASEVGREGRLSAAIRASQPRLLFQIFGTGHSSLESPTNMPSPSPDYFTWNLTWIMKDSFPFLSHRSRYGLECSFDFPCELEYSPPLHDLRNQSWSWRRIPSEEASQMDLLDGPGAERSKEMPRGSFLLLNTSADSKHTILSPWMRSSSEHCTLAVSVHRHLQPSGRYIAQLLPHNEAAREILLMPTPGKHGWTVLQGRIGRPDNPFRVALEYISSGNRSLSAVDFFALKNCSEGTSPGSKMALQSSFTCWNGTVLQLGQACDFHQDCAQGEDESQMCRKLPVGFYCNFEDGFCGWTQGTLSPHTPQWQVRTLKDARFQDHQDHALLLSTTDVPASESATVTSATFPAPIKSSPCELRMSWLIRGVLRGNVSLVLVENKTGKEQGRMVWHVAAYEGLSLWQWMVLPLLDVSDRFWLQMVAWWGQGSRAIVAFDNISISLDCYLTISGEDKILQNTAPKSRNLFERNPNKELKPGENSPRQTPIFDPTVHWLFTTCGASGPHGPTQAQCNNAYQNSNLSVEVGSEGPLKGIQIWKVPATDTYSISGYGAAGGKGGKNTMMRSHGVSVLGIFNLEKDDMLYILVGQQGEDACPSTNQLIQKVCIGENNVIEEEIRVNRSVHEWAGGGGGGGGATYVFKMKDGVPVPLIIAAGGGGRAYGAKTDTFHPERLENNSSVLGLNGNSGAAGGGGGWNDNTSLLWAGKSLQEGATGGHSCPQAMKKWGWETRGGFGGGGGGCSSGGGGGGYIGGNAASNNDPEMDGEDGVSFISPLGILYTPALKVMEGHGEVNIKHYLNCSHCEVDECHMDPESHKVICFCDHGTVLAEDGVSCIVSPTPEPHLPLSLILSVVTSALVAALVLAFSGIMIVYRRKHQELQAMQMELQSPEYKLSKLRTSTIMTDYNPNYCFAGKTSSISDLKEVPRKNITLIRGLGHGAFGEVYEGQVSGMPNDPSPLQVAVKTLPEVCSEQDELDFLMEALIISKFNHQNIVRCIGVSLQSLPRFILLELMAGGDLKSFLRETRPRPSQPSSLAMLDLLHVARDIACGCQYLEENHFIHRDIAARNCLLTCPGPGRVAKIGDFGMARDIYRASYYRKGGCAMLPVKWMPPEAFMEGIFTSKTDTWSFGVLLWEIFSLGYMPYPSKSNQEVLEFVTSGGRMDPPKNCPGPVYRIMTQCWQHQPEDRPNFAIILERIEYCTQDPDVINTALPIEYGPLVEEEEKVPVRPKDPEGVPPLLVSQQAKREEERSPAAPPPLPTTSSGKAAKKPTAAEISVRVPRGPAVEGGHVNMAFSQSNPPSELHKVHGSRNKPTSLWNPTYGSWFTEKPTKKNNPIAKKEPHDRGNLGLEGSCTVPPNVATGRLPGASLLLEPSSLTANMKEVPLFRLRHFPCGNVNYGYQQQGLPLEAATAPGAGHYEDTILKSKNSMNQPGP
CYP3A4, sequence (P08684 whole entry): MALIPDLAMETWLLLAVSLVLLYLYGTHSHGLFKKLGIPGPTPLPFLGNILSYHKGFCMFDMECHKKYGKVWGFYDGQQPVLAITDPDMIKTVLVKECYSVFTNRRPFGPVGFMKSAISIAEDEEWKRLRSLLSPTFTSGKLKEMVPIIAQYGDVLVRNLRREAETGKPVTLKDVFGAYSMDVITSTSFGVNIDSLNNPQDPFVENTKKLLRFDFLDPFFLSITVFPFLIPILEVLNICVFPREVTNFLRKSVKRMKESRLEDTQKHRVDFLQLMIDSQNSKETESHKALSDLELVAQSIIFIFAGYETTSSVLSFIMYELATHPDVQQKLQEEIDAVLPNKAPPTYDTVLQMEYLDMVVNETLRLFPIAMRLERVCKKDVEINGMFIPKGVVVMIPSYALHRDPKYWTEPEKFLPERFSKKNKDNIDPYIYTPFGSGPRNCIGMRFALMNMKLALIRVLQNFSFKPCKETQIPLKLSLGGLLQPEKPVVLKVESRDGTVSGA
CYP1A2, sequence (P05177 whole entry): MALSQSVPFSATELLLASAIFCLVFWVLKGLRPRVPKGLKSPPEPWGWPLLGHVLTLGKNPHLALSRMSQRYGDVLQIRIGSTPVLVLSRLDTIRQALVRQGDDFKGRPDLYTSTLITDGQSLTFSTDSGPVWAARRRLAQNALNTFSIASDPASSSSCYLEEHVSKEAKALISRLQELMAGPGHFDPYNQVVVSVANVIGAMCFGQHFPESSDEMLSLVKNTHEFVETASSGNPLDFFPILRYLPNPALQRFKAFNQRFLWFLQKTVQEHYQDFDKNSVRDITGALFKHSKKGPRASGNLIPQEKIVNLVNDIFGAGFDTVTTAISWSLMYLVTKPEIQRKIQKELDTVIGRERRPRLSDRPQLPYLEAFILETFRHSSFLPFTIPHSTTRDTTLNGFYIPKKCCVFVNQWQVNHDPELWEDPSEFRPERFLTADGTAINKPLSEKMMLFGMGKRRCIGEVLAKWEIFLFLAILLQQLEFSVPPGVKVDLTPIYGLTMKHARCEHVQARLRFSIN
Maternal embryonic leucine zipper kinase (Homo sapiens), sequence (Q14680 whole entry, looked up): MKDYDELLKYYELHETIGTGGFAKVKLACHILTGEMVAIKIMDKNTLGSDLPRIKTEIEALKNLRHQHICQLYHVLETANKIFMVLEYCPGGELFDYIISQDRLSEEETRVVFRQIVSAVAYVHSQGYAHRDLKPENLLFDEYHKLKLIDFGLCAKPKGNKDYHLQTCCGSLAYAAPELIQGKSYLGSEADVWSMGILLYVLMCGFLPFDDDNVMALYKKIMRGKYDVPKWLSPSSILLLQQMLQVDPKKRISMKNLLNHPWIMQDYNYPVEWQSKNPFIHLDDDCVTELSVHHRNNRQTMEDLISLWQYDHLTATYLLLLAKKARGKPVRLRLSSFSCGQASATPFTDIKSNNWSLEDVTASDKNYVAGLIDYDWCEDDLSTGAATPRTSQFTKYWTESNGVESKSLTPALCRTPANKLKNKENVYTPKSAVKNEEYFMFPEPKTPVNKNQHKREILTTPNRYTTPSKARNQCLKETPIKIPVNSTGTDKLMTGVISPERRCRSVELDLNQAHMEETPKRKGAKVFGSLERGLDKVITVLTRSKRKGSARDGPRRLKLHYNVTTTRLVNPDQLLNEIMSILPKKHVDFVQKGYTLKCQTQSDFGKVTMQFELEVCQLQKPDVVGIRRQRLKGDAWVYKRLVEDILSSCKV
Tyrosine-protein kinase BTK (Homo sapiens), sequence (Q06187 whole entry): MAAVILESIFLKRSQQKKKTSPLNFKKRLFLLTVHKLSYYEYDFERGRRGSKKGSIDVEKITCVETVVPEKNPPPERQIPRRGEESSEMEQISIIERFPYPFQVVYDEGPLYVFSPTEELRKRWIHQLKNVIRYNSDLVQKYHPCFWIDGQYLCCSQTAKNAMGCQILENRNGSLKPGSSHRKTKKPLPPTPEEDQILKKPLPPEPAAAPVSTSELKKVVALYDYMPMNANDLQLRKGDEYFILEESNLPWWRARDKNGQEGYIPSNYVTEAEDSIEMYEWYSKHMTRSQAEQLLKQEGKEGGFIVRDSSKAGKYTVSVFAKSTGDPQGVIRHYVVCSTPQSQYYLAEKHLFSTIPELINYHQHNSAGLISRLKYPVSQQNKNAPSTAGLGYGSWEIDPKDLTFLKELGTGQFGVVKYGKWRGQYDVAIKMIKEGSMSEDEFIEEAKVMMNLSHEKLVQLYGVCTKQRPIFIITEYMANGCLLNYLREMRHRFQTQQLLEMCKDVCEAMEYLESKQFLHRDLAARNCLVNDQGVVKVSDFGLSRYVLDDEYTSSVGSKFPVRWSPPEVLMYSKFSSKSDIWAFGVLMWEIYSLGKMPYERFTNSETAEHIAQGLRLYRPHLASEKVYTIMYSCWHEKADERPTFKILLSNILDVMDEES

inhibition [1]: 35% | inhibition [2]: 76% | IC50 [3]: 17 nM | inhibition [9]: 82% | inhibition [10]: 31% | inhibition [11]: 22% | inhibition [12]: 10% | inhibition [13]: 3% | inhibition [14]: 3% | inhibition [15]: 3% | inhibition [16]: 0% | remaining at 10 min [17]: 96.8% | remaining at 2 h [18]: 101% | inhibition at 0.25 h, 10 µM [19]: 12.9% | inhibition at 0.25 h, 10 µM [20]: 11.5% | inhibition at 0.25 h, 10 µM [21]: 6.4% | Cmax [22]: 603 ng/mL | AUC(0-inf) [23]: 2080 ng·h/mL | bioavailability [24]: 44.3% | IC50 [25]: 82 nM | IC50 [26]: 72300 nM
Structure (SMILES): CN1CCN(c2ccc(C(=O)Nc3n[nH]c4c3CN(Cc3cc(F)cc(F)c3)C4(C)C)cc2)CC1
viability at 0.25 µM [4]: 30.2% | viability at 0.5 µM [5]: 25% | Activity [6]: 35.84% | Activity [7]: 36.3% | Activity [8]: 7.36%
